Autophagy HCS: autophagy modulators in MEF cells, primary screen, imaging, high-content, MEF GFP-LC3 | MEF GFP-LC3 puncta imaging; test concentration mostly 10 µM | calls only at 10 µM (by protocol) | 190,000 compounds, 0.98% hits | AID 463193, 2010;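 active = percentage of spot-positive cells more than 3 SD above its plate mean, without a fluorescence outlier flag or 80% toxicity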
Lmaj promast: Leishmania major promastigote growth inhibition, primary screen | Leishmania major promastigotes, resazurin fluorescence viability | AID 1063, 2008 | inhibition, % at 10 µM | 200,000 compounds, 9% hits; in the data active = inhibition above about 50%;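 note: promastigotes grown with compound for 44 hours at 28 °C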
PTEN del growth: growth suppression of PTEN-null HCT116, primary screen, cell-based, CellTiter-Glo | HCT116 PTEN-null viability, 60 h; hits give low values | AID 827, 2007 | 140,000 compounds, 1.2% hits | viability, % at 10 µM;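 active = viability at or below a set limit, 4 SD under the median of all tested compounds, cut at about 3.7% in these data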;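 note: PTEN knockout HCT116 line with beta catenin targeted HCT116 as companion control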
bCat KO growth: primary screen for growth suppressors in beta-catenin knockout HCT116 cells (colon tumor, human); HCT116 beta-catenin knockout viability, CellTiter-Glo, 60 h; hits give low values; viability, % at 10 µM; 140,000 compounds, 1.5% hits;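 active = viability at or under a set limit, the compound median less 4 SD, cut at about 6% in these data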
Dynein cargo inh: inhibitors of GR-EGFP nuclear translocation, primary screen, dynein cargo transport inhibitor project, imaging, high-content, 3617.4 mouse cells; z-score, hits read low; test concentration mostly 20 µM; stimulated with dexamethasone, 1 µM; hits give low values; 220,000 compounds, 0.47% hits;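 active = plate z-score of nuclear minus cytoplasmic receptor signal below a set negative limit, without overly bright fluorescence or cell loss, cut at about -3.5 in these data, passing the limit was not always enough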;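 note: z-score of nuclear minus cytoplasmic ring GR-EGFP intensity difference per well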
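medium = tetracycline-free induction medium containing charcoal-stripped FBS | probe or stimulus = dexamethasone, 1.0 µM final | timing = 48 h induction, then 1 h compound, then 30 min agonist, 37 °C | detection = automated 10x imaging of fixed Hoechst-stained cells | read-out basis = nuclear versus cytoplasmic GR-EGFP signal, averaged per well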
Each line names hits and unclear results; the compound was inactive in the other large screens. A selection: hits, their analogues and other compounds. The true share with any hit is near 9.2%.

CCCCCC(=O)Oc1cccc(N2C(=O)C3CCCCC3C2=O)c1 (stereo not drawn)	none (no result: PTEN del growth, bCat KO growth)
CN1CCC(OC(=O)COc2ccc(Br)cc2)CC1	none (no result: PTEN del growth, bCat KO growth)
COc1ccc(CNC(=O)/C=C/c2ccc(S(=O)(=O)NCc3ccco3)cc2)cc1OC	Lmaj promast 67.7
CC1CCN(CCC(=O)Nc2nccs2)CC1	none (no result: Autophagy HCS, Lmaj promast, PTEN del growth, bCat KO growth)
N=c1c2c3c(sc2ncn1Cc1ccccc1)CCCC3	Lmaj promast 92
COc1ccc(N=c2oc3cc(O)ccc3cc2C(=O)NCC2CCCO2)c(OC)c1 (stereo not drawn)	none
CC(=O)c1cccc(NC(=S)NC(=O)c2ccc(Cl)cc2)c1	none
CCOC(=O)c1c(NC(=O)CSc2ncnc3[nH]ncc23)sc2c1CCC(C)C2 (stereo not drawn)	none (no result: PTEN del growth, bCat KO growth)
CCCCCCOc1ccc(/C(C)=N/NC2=NCCN2)cc1[N+](=O)[O-]	Autophagy HCS active, Lmaj promast 100 (no result: PTEN del growth, bCat KO growth)
CCC(C)(C)NC(=O)C(c1ccc(C)cc1)N(CCN1CCOCC1)C(=O)CNC(=O)c1cccs1 (stereo not drawn)	none (no result: PTEN del growth, bCat KO growth)
CCCC(C)C(=O)Nc1ccc(F)c(Cl)c1 (stereo not drawn)	none (no result: PTEN del growth, bCat KO growth)
CC(=O)c1ccccc1NC(=O)CSc1nnc2ccccn12	none
O=c1c2ccccc2nc(N/N=C/c2ccc(O)cc2)n1O	none
CN1CCN(CCCN2c3ccccc3Sc3ccc(Cl)cc32)CC1	Lmaj promast 100
Cc1ccc(SCC(=O)N2N=CCC2c2ccccc2)cc1 (stereo not drawn)	Lmaj promast 84 (no result: PTEN del growth, bCat KO growth)
Cc1ccc2c(c1)S/C(=C/c1ccc[n+](CCO)c1)N2C	Lmaj promast 81.6 (no result: PTEN del growth, bCat KO growth)
COc1ccc(NC(=O)CN2CCC(C)CC2)c([N+](=O)[O-])c1	none
C=CCNC(=O)CN1CCC(O)(c2ccc(F)cc2)CC1	none
Oc1ccc(/C=N/Nc2ccccc2)cc1	none (no result: PTEN del growth, bCat KO growth)
CCOc1ccc(N=C/C=C/c2ccccc2)c(O)c1	none (no result: Autophagy HCS, Lmaj promast, PTEN del growth, bCat KO growth)
O=C(O)Cc1sc(Nc2ccccc2)nc1-c1cccs1	none (no result: Autophagy HCS, Lmaj promast, PTEN del growth, bCat KO growth)
O=C(CNC(=S)N(Cc1ccccc1)Cc1cccnc1)NCc1ccccc1	none (no result: PTEN del growth, bCat KO growth)
CCCN(CC(=O)Nc1cc(Cl)cc(Cl)c1)CC(=O)Nc1ccc(F)c(F)c1F	Lmaj promast 63
CCOC(=O)c1cnc2ccc(OC)cc2c1NCc1ccccc1	Lmaj promast 69
CN1/C(=C\C=C2/SC(=S)NC2=O)C(C)(C)c2ccccc21	Lmaj promast 91.9 (no result: PTEN del growth, bCat KO growth)
CCOC(=O)N1CCC(N(CCOC)C(=S)Nc2cccc(SC)c2)CC1	Lmaj promast 64.8 (no result: PTEN del growth, bCat KO growth)
Cc1cc(/C=N/n2cnnc2)c(C)n1-c1ccc(OCc2ccccc2F)cc1	Lmaj promast 77.2
COc1ccc(CN(Cc2cccnc2)S(=O)(=O)c2ccc(-n3cnnn3)c(C)c2)cc1OC	Lmaj promast 87
CNC(=S)c1cc(C(C)(C)C)c(O)c(C(C)(C)C)c1	none (no result: Autophagy HCS, Lmaj promast, PTEN del growth, bCat KO growth)
C#CC[N+](C)(C)CCCCCCCCCC	Lmaj promast 58
CN1C(=CC=C2C=C(I)C(=O)C(I)=C2)C(C)(C)c2ccccc21	none (no result: Autophagy HCS, Lmaj promast, PTEN del growth, bCat KO growth)
CC1CCN(S(=O)(=O)c2cccc(C(=O)NCc3ccco3)c2)CC1	none
Cc1nn(Cc2ccc(Cl)cc2Cl)c(Cl)c1/C=N/NC(=O)CNc1cccc(C(F)(F)F)c1	PTEN del growth 2.3, bCat KO growth 1.8
Cc1cc(C)c2c(N)c(C(=O)Nc3ncc(C)s3)sc2n1	Lmaj promast 68
Cc1ccc(OCC(=O)NC2CCCC2)c(C)c1	none
O=C1CCn2nc(-c3ccc(Cl)cc3)cc2N1	none
CC1CN(c2nc3ccccc3nc2C(C#N)C(=O)OC2CCCCC2)CC(C)O1 (stereo not drawn)	Lmaj promast 64
COC(=O)c1ccc(NC(=O)C2CCCN2S(=O)(=O)c2ccc(OC)cc2)cc1 (stereo not drawn)	Lmaj promast 58
O=C(CCCN1C(=O)/C(=C/c2cccc(Br)c2)SC1=S)Nc1cccnc1	none (no result: PTEN del growth, bCat KO growth)
CC1CCN(c2nc(-c3ccncc3)nc3ccccc23)CC1	Lmaj promast 98.9
C/C(=N/OC(=O)c1ccccc1)c1oc(C)nc1C	none (no result: Autophagy HCS, Lmaj promast, PTEN del growth, bCat KO growth)
COc1ccc(OC)c(NC(=S)NCCCN2CCOCC2)c1	Lmaj promast 62
CCOC(=O)c1ccc(NC(=O)C2(c3ccccc3)CCOCC2)cc1	none
O=C(CSc1nc2c(c(=O)n1-c1ccc(Cl)cc1)SCC2)N1CCCC1	none
Cc1cccc(NC(=S)NCC(C)CSc2ccc(Cl)cc2)c1 (stereo not drawn)	Lmaj promast 86 (no result: PTEN del growth, bCat KO growth)
CCOCCCNc1nc2c(C)cccn2c(=O)c1/C=C1\SC(=S)N(CC(C)C)C1=O	Autophagy HCS active
CC(C)(C)c1ccc(NC(=O)N2CCCN(c3c(Cl)cncc3Cl)CC2)cc1	none (no result: Autophagy HCS, Lmaj promast, PTEN del growth, bCat KO growth)
CSc1cccc(NC(=S)N2CCCN(Cc3ccc(F)cc3)C2)c1	Lmaj promast 86 (no result: PTEN del growth, bCat KO growth)
O=c1cc(CN2CCN(c3ccccc3)CC2)c2cc(O)c(-c3ccccc3)cc2o1	Lmaj promast 73.3
Cc1cc([N+](=O)[O-])cc(C)c1OCC(=O)N/N=C/c1ccc(OC(=O)c2ccccc2Br)cc1	Lmaj promast 84.7
Cn1nnnc1SC(C(=O)Nc1cccc(C(F)(F)F)c1)c1ccccc1 (stereo not drawn)	Lmaj promast 62
Cc1cccc(C)c1NC(=O)c1ccc([N+](=O)[O-])s1	Lmaj promast 99
O=C(Nc1nc2ccccc2s1)c1cnccn1	none
Cc1nnc(SCc2cccc([N+](=O)[O-])c2)o1	none (no result: PTEN del growth, bCat KO growth)
Cc1ccc(N2C(=O)c3cccc4c(Oc5ccccc5[N+](=O)[O-])ccc(c34)C2=O)c(C)c1	Lmaj promast 97
Cn1c(=O)c2c(nc(NCc3ccco3)n2CC(O)CO)n(C)c1=O (stereo not drawn)	none (no result: PTEN del growth, bCat KO growth)
Cn1cc(/C=N/n2cnc3sc4c(c3c2=O)CCCC4)c2ccccc21	none
CC1SC(c2ccccc2)N(CC(O)c2ccc([N+](=O)[O-])cc2)C1=O (stereo not drawn)	none (no result: PTEN del growth, bCat KO growth)
COc1cccc(N2CCN(C(c3ccccn3)c3nnnn3C(C)(C)C)CC2)c1 (stereo not drawn)	none
COc1cc(C(=O)Nc2nc(-c3ccc(C)cc3)cs2)ccc1OCC(=O)N1CCOCC1	Lmaj promast 95
COc1ccc(-n2nc([N+](=O)[O-])c(=NCCc3ccc(C)cc3)n2O)cc1	Lmaj promast 80 (no result: PTEN del growth, bCat KO growth)
Cc1nn(-c2ccccc2)c2sc(-c3n[nH]c(=S)o3)cc12	none
Cc1cccc(C)c1NC(=S)N(Cc1ccccc1)Cc1cccnc1	Lmaj promast 88.9 (no result: PTEN del growth, bCat KO growth)
COc1ccc(OC)c(NC(=O)CSc2nc3ccccc3cc2Cc2ccccc2)c1	Lmaj promast 82
Cc1cc(O)ccc1N/C=C/c1onc(C)c1[N+](=O)[O-]	none (no result: PTEN del growth, bCat KO growth)
O=C(c1ccccc1)c1ccc(OCCCCN2CCCCC2)cc1	Lmaj promast 97.7
O=C(CCN1C(=O)c2ccc([N+](=O)[O-])cc2C1=O)Nc1nccs1	Autophagy HCS active (no result: PTEN del growth, bCat KO growth)
